Hits are enriched below; roughly 3.1% of the tested compounds scored in any of these assays.
KCNK3 inh – human KCNK3 channel inhibition, primary screen; AID 602410; B-score at 10 µM; 340,000 compounds, 0.84% hits; CHO-KCNK3 thallium flux, FluxOR fluorescence; hits give low values;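 active = B-score under library mean minus 4 SD, starting fluorescence ratio at most library mean plus 5 SD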;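 also: more negative B-score means stronger inhibition of thallium flux through KCNK3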
KCNQ1 block – human KCNQ1 channel inhibition; P51787; CHO-K1 KCNQ1, FluxOR thallium flux fluorescence; hits give high values; B-score at 10 µM; 310,000 compounds, 1.3% hits;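 active = compounds whose thallium flux B-score, printed positive for inhibition, exceeds three library SD while starting fluorescence stays within three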;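 also: channel opened by potassium depolarization with thallium stimulus after 20 min compound exposure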
Target sequence (P51787 whole entry, looked up): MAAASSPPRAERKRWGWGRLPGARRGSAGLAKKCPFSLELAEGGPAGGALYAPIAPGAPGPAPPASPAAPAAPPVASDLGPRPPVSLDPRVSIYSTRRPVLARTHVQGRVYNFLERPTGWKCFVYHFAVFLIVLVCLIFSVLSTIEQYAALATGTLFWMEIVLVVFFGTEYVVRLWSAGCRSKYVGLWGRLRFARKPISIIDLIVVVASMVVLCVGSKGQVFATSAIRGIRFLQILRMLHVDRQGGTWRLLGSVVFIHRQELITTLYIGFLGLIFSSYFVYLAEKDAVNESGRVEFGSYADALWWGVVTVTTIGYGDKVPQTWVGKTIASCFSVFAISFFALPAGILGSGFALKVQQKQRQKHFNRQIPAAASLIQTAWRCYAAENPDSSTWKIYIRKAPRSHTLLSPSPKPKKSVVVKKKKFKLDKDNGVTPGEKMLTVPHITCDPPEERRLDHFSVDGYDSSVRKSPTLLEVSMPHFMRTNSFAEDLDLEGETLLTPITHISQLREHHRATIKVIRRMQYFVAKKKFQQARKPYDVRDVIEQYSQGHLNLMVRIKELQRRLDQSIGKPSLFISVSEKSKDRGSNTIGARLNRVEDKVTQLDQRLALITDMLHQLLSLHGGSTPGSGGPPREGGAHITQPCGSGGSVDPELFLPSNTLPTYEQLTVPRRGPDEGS
KCNQ1 act – potentiators or activators of human KCNQ1 potassium channel. CHO-K1 KCNQ1, thallium flux FluxOR fluorescence; hits give high values. B-score at 10 µM. 310,000 compounds, 0.35% hits. AID 2648;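 active = fluorescence ratio B-score, a plate-corrected score, at least three library SD, with initial intensity B-score within 5 SD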
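Assay system: CHO-K1 cells stably expressing KCNQ1. Medium: assay buffer for compound exposure, DMSO matched across wells. Timing: 37 °C overnight plating, 90-min dark dye load, 20-min compound pretreatment. Signal: kinetic FluxOR fluorescence, 10 s baseline plus 110 s post-stimulus.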
hERG protect – shields human hERG channel from block by proarrhythmic agents. activation (rescue from dofetilide block), less the hit threshold, % at 10 µM. CHO-hERG, FluxOR thallium flux, dofetilide IC70 present. Q12809. 310,000 compounds, 0.51% hits;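 active = activation above the mean of controls blocked by dofetilide plus 5 SD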;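 also: thallium influx through hERG after potassium depolarization seen as dye fluorescence rise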
KCNK9 block – human KCNK9 channel inhibition; Q9NPC2; HEK293 KCNK9, FluxOR thallium flux fluorescence; hits give low values; B-score at 10 µM; 310,000 compounds, 1.2% hits; AID 488922;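 active = ratio B-score over 3 SD below the library mean, with starting fluorescence within 5 SD of its mean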;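 also: negative B-score means less thallium flux so channel inhibition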
Each line names hits and unclear results; the compound was inactive in the other large screens.

Cc1ccc(N2C(=O)c3ccc(C(=O)Nc4cccnc4)cc3C2=O)c(C)c1	hERG protect 4.7
COc1ccccc1NC(=O)Cc1noc(CSc2cc(C)c3ccccc3n2)n1	KCNK3 inh -9
N#C/C(=C\c1ccc(O)cc1)C(=O)N1CCCC1	none
O=C(OCc1cccc([N+](=O)[O-])c1)c1ccc2ccccc2n1	hERG protect 5.2
COc1ccc(CN(C(=O)c2nsc(Cl)c2Cl)C(C(=O)NC2CCCC2)c2ccc(C)cc2)cc1 (stereo not drawn)	KCNQ1 block 11
CCOc1cc(S(=O)(=O)NCc2ccncc2)c(C)cc1C	none
COc1ccc(CN(CC2CCC(C(=O)O)CC2)C(=S)Nc2ccc(C)c(Cl)c2)cc1 (stereo not drawn)	none
COc1ccccc1-c1nnc(Nc2nc3c(OC)cccc3s2)o1	none
COc1ccc(C(=O)NNC(=S)NC(=O)c2cc(-c3ccccc3)nc3ccccc23)cc1	KCNQ1 act 9
CCCCNC(=S)NC(=O)c1ccc([N+](=O)[O-])cc1	KCNQ1 act 10
Cn1c(Sc2ccccc2Cl)c(C=O)c2ccccc21	KCNQ1 block 11
Cc1ccccc1CN1CCN(C(=O)CC(C)C)CC1	none
CCN(Cc1ccccc1)C(c1ccccn1)c1nnnn1C(C)(C)CC (stereo not drawn)	KCNK9 block -8.05
Cc1cc(OCC(=O)N(C)Cc2ccccc2)ccc1Cl	none
CCCCOc1cccc(C(=O)Nc2ccc(S(=O)(=O)Nc3cc(C)on3)cc2)c1	none
CCOc1cc(/C=N/Nc2nc(Nc3ccccc3)nc(N3CCCCC3)n2)ccc1OCC(=O)O	none
Cn1nc(C(F)(F)F)c(/C=N/OC(=O)c2ccccc2)c1SCc1ccccc1Cl	KCNK9 block -7.89
COC(=O)c1sc(NC(=S)NNC(=O)c2c(Br)c(C)nn2C)c(C(=O)OC)c1C	KCNQ1 block 6
Cc1cc(Cl)ccc1NC(=S)NCCC(c1ccccc1)c1ccccc1	KCNQ1 block 11
CC1(C)Cc2c(C#N)c(NC3CCCCC3)nc(-c3ccco3)c2CO1	KCNQ1 block 6
CC(C)NC(=O)N1c2ccccc2Sc2ccccc21	none
CN(C)Cc1c(O)ccc2c1O/C(=C\C=C\c1ccccc1)C2=O	KCNQ1 block 9
CN1CCN(NC(=O)Nc2cccc(F)c2)CC1	KCNQ1 block 8
O=C(O)CCc1cc(I)c(Oc2ccc(O)c(I)c2)c(I)c1	KCNQ1 act 49, hERG protect 29.0 (no result: KCNK3 inh)
CN(C)c1ccc(NC(=O)Cn2ncn3c(cc4ccccc43)c2=O)cc1	hERG protect 8.9
S=c1[nH]nc(-c2cccs2)n1/N=C/c1c(Cl)cccc1Cl	KCNQ1 act 37, hERG protect 32
CCOC(=O)NC1(C(F)(F)F)C(=O)NC(C)=C1C(=O)OC (stereo not drawn)	hERG protect 4.9
CCN(CC)S(=O)(=O)c1ccc(C(=O)NNC(=O)c2cccs2)cc1	none
O=[N+]([O-])c1cc(C(F)(F)F)ccc1N1CCCNCC1	hERG protect 7.9
COc1ccc(Cc2noc(CN3CCCC(OCc4ccccn4)C3)n2)cc1OC (stereo not drawn)	none
COCCCn1c(=O)c2ccccc2n(CC(=O)NCCC2=CCCCC2)c1=O	none
CC(C)COc1ccc(S(=O)(=O)n2cc(F)c(=O)[nH]c2=O)cc1	hERG protect 5.0
O=C(OCC(=O)N1CCN(C(=O)c2ccco2)CC1)c1ccccc1NCCO	none
COc1ccc(OCC(=O)Nc2cc(OC)ccc2N2CCCCC2)cc1	KCNK9 block -7.9
COc1cccc(-c2cc(C(=O)N3CC4(C)CC3CC(C)(C)C4)no2)c1 (stereo not drawn)	KCNK9 block -6.8
CC(C)(C)c1cc(C(=O)NNC(=O)c2ccc(C(F)(F)F)cc2)no1	KCNQ1 act 9
COc1cc(Cl)c(C)cc1NC(=O)CN1CCN(C(=O)C2CC2)CC1	none (no result: KCNQ1 block, KCNQ1 act, hERG protect, KCNK9 block)
CCC(NC(=O)OCc1ccccc1)C(=O)Oc1ccc2ccc(=O)oc2c1 (stereo not drawn)	none
Cn1nc(OCC(=O)O)cc1C(F)(F)F	none
COC(CNS(=O)(=O)c1ccc(S(=O)(=O)NC2CC2)cc1)OC	none
Clc1ccc(CNC2CCCC2)c(Cl)c1	none
C=CCS/C(=N\n1cnc2ccccc2c1=O)N1CCCCC1	none
CCCN(CCC)C(=O)C(c1ccccc1)C1(O)CCCCC1 (stereo not drawn)	KCNK3 inh -8.9 (no result: KCNQ1 block, KCNQ1 act, hERG protect, KCNK9 block)
NNC(=O)c1cc(S(=O)(=O)N2CCOCC2)c[nH]1	none (no result: KCNQ1 block, KCNQ1 act, hERG protect, KCNK9 block)
CCCCOc1ccc(C(=O)Nc2ccc(S(=O)(=O)Nc3cc(C)on3)cc2)cc1OC	hERG protect 4.9
CSc1ccccc1NC(=S)Nc1cccc(C(F)(F)F)c1	none
O=[N+]([O-])c1ccc(O)c(N=Cc2sc3ccccc3c2O)c1	none
Cc1cccnc1CN1CCN(Cc2nc(C(c3ccccc3)c3ccccc3)no2)CC1	none
O=C(/C(=N\Nc1ccc(Br)cc1)Sc1nnnn1-c1ccccc1)c1ccccc1	none
Cc1ccc(S(=O)(=O)C(C#N)c2nc3ccccc3nc2N2CCN(C)CC2)cc1 (stereo not drawn)	none
Cc1cccc(C(=O)NC(=S)NNC(=O)COc2c(C)cccc2C)c1	KCNQ1 act 13, hERG protect 17
Cc1sc2ncnc(SCC(=O)NC(=O)c3cccn3C)c2c1C	KCNQ1 act 11
CSCCC(NC(=O)c1ccc([N+](=O)[O-])cc1Cl)C(=O)OCC(=O)C12CC3CC(CC(C3)C1)C2 (stereo not drawn)	hERG protect 38.8
COC(=O)/C(=C\Nc1ccc(Cl)c2ccccc12)c1ncc(C(F)(F)F)cc1Cl	none
CC(C)(C)OC(=O)C[C@@H]1C/C=C\C[C@@H](CC(=O)N(CCO)Cc2ccccc2)C(=O)N2CCC[C@@H]2COC1=O	none (no result: KCNQ1 block, KCNQ1 act, hERG protect, KCNK9 block)
O=C(c1ccccc1F)N1CCN(C(=O)C2CC2)CC1	none
CC(NC(=O)CCCn1cc([N+](=O)[O-])cn1)c1ccccc1 (stereo not drawn)	none
CCN(Cc1ccccc1)C(c1ccc(C)cc1)c1nnnn1C(C)(C)C (stereo not drawn)	KCNK9 block -7.75
CC(=O)NC(CC(=O)OC(C)C(=O)Nc1ncc(Cl)cc1Cl)c1ccccc1 (stereo not drawn)	none
CCCn1c(SC(C)C(=O)NC2CCCC2)n[nH]c1=O (stereo not drawn)	none (no result: KCNQ1 block, KCNQ1 act, hERG protect, KCNK9 block)
CC1(C)CC(=O)c2cc(OCC(=O)N3CCN(c4ccccc4F)CC3)ccc2O1	none
O=C(NCc1cccc(Br)c1)c1cc(-c2ccccc2)nn1CC1CC(c2cccc([N+](=O)[O-])c2)=NO1 (stereo not drawn)	KCNK9 block -7.07
CCCC(C(=O)Nc1cccc(S(=O)(=O)N2CCCC2)c1)c1ccccc1 (stereo not drawn)	KCNK9 block -7.38
Cc1ccc(C)c(C(=O)OCC(=O)Nc2cccc(S(=O)(=O)N3CCCCC3)c2)c1	KCNK3 inh -9.59 (no result: KCNQ1 block, KCNQ1 act, hERG protect, KCNK9 block)
CCCn1c(C(C)Nc2nc(-c3ccc(Cl)c([N+](=O)[O-])c3)cs2)nc2cc(Cl)c(N3CCCCC3)cc21 (stereo not drawn)	none

Source: PubChem
